# From article PMC5360466 (Hepatology (Baltimore, Md.), 2017)
# Entries after “also recorded” stand apart in the source; their conditions may differ.
# Columns and labels:
# RRV [1] = test: RRV binding; format: cell-based; conditions: for effect on RRV-cholangiocyte binding: peptides at varying concentrations, 4°C
# How it was run: (§1)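 Confluent mouse or H69 cholangiocytes were pretreated with peptide (1 mM, or varying concentrations). Cells, medium and virus were chilled to 4°C, then inoculated and held 1 h at 4°C. Cells were washed twice and freeze/thawed twice. Bound virus (cell fraction) and unbound virus (washes plus inoculum) were titred by focus forming assay, and attached virus was expressed as % of inoculum. DGEA and GHRP peptides served as controls. Data are mean ± standard error, ANOVA.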
# RRV [2] = test: RRV replication; format: cell-based; conditions: for inhibition of RRV replication: mouse cholangiocytes pretreated with 1 mM peptide, Fig. 8D; for effect on RRV replication: mouse cholangiocytes pretreated with peptide, concentration not given, Fig. 4B
# How it was run: (§2)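 Mouse or H69 cholangiocytes were pretreated with peptide in DMEM (1 mM, or varying concentrations) and infected at 4°C, then incubated 18 h at 37°C. Infectious yield was measured by focus forming assay: serial dilutions at 37°C for 14-16 h, acetone fixation, guinea pig anti-rotavirus IgG (1:1000), then FITC anti-guinea pig IgG (1:500), with foci counted by UV microscopy. DGEA and GHRP served as controls.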
# rotavirus = conditions: due to decreased viral entry; cited from earlier work
# RRV [3] = test: Murine model of biliary atresia; format: in vivo, BALB/c mice; conditions: bile ducts harvested 12 days after infection with RRV and peptide treatment; Fig. 5C
# TUCH [4] = test: TUCH binding assay in mouse cholangiocytes; format: cell-based, rotavirus, simian strain; mouse cholangiocytes; conditions: mouse cholangiocytes pretreated with 1 mM peptide; Fig. 2A, 3B
# How it was run: as §1
# TUCH [5] = test: TUCH viral yield in mouse cholangiocytes; format: cell-based, rotavirus, simian strain; mouse cholangiocytes; conditions: mouse cholangiocytes pretreated with 1 mM peptide; Fig. 2B, 3C
# How it was run: as §2
# Ro1845 [6] = test: Ro1845 binding assay in mouse cholangiocytes; format: cell-based, rotavirus, human strain; mouse cholangiocytes; conditions: mouse cholangiocytes pretreated with 1 mM peptide; Fig. 2A, 3B
# How it was run: as §1
# Ro1845 [7] = test: Ro1845 viral yield in mouse cholangiocytes; format: cell-based, rotavirus, human strain; mouse cholangiocytes; conditions: mouse cholangiocytes pretreated with 1 mM peptide; Fig. 2B, 3C
# How it was run: as §2
# GRV [8] = test: GRV binding assay in mouse cholangiocytes; format: cell-based, rotavirus, goat strain; mouse cholangiocytes; conditions: mouse cholangiocytes pretreated with 1 mM peptide; Fig. 2A
# How it was run: as §1
# GRV [9] = test: GRV viral yield in mouse cholangiocytes; format: cell-based, rotavirus, goat strain; mouse cholangiocytes; conditions: mouse cholangiocytes pretreated with 1 mM peptide; Fig. 2B
# How it was run: as §2
# RRV [10] = test: RRV binding assay in human cholangiocytes; format: cell-based, rhesus rotavirus; human cholangiocytes (H69)
# How it was run: as §1
# RRV [11] = test: RRV replication in human cholangiocytes; format: cell-based, rhesus rotavirus; human cholangiocytes (H69)
# How it was run: as §2
# GRV [12] = test: GRV binding assay in H69 cells; format: cell-based, rotavirus, goat strain; human cholangiocytes (H69); conditions: Fig. 6C
# How it was run: as §1
# GRV [13] = test: GRV viral yield in H69 cells; format: cell-based, rotavirus, goat strain; human cholangiocytes (H69); conditions: Fig. 6D
# How it was run: as §2
# TUCH [14] = test: TUCH binding assay in H69 cells; format: cell-based, rotavirus, simian strain; human cholangiocytes (H69); conditions: Fig. 6C
# How it was run: as §1
# TUCH [15] = test: TUCH viral yield in H69 cells; format: cell-based, rotavirus, simian strain; human cholangiocytes (H69); conditions: Fig. 6D
# How it was run: as §2
# Ro1845 [16] = test: Ro1845 binding assay in H69 cells; format: cell-based, rotavirus, human strain; human cholangiocytes (H69); conditions: Fig. 6C
# How it was run: as §1
# Ro1845 [17] = test: Ro1845 viral yield in H69 cells; format: cell-based, rotavirus, human strain; human cholangiocytes (H69); conditions: Fig. 6D
# How it was run: as §2
# RRV [18] = conditions: negative control peptide; cited from earlier work
# RRV [19] = test: RRV binding in siRNA-transfected mouse cholangiocytes; format: cell-based, rhesus rotavirus; mouse cholangiocytes; conditions: 1 mM peptide, Fig. 8A
# [20] = mouse cholangiocytes pretreated with 1 mM peptide, versus serum-free media, Fig. 3B, 4C, 8C
# [21] = mouse cholangiocytes pretreated with peptide, concentration not given, Fig. 4A
substance,measurement,setting,value
ISRLY,effect on RRV binding,RRV [1]; [20],maintained the ability to inhibit
VSRLY,effect on RRV binding,RRV [1]; [20],maintained the ability to inhibit
FSGIKSTIDAAKSMATNVMKKFKK [reference compound],effect on RRV binding,RRV [1]; [20],no effect
same,inhibition of RRV replication,RRV [2],42.43%
same,viral replication in MA104 cells treated with peptide,rotavirus,reduced viral replication
VSRAY,effect on RRV binding,RRV [1]; [20],unable to exhibit such inhibition
SSASAW,effect on RRV-cholangiocyte binding,"RRV [1]; mouse cholangiocytes, Fig. 1B",did not interfere
same,histology of extrahepatic bile ducts (hematoxylin and eosin),RRV [3],complete obstruction of their bile ducts
KTKIDRSTQISPNTLPD [reference compound],effect on RRV binding,RRV [1]; [20],no effect
same,inhibition of RRV replication,RRV [2],54.50%
same,viral replication in MA104 cells treated with peptide,rotavirus,reduced viral replication
VVRLY,effect on RRV binding,RRV [1]; [20],unable to exhibit such inhibition
VSGLY,effect on RRV binding,RRV [1]; [20],unable to exhibit such inhibition
PTAAGV,effect on RRV-cholangiocyte binding,"RRV [1]; mouse cholangiocytes, Fig. 1B",did not interfere
MRTRVSGLY,effect on RRV binding,RRV [1]; [20],no effect
same,effect on TUCH binding,TUCH [4],no effect
same,effect on TUCH replication / viral yield,TUCH [5],no effect
same,effect on Ro1845 binding,Ro1845 [6],no effect
same,effect on Ro1845 replication / viral yield,Ro1845 [7],no effect
VRTRISGLY,effect on RRV binding,RRV [1]; [20],no effect
same,effect on TUCH binding,TUCH [4],no effect
same,effect on TUCH replication / viral yield,TUCH [5],no effect
same,effect on Ro1845 binding,Ro1845 [6],no effect
same,effect on Ro1845 replication / viral yield,Ro1845 [7],no effect
TRTRVSRLY,effect on RRV binding,RRV [1]; [20],significantly reduced
same,inhibition of RRV binding compared with control,"RRV [1]; mouse cholangiocytes pretreated with 1 mM peptide, Fig. 2A",45.13%
same,effect on RRV binding,RRV [1]; [21],significantly inhibiting
same,inhibition of RRV replication,RRV [2],44.53%
same,effect on RRV replication,RRV [2],significantly inhibiting
same,inhibition of GRV binding compared with control,GRV [8],41.27%
same,"reduction of GRV viral yield, of control",GRV [9],35.51%
same,effect on TUCH binding,TUCH [4],no effect
same,effect on TUCH replication / viral yield,TUCH [5],no reduction in viral yield; also recorded: no effect
same,effect on Ro1845 binding,Ro1845 [6],no effect
same,effect on Ro1845 replication / viral yield,Ro1845 [7],no reduction in viral yield; also recorded: no effect
same,"RRV binding to human cholangiocytes, of control","RRV [10]; H69 cells, 1 mM peptide, Fig. 6A",65.9%
same,effect on RRV binding to H69 cells,"RRV [10]; strain comparison, Fig. 6C",able to block
same,"RRV replication within human cholangiocytes, of control","RRV [11]; H69 cells, 1 mM peptide, Fig. 6B",57.9%
same,effect on RRV viral yield in H69 cells,"RRV [11]; strain comparison, Fig. 6D",reduced viral yields
same,effect on GRV binding to H69 cells,GRV [12],able to block
same,effect on GRV viral yield in H69 cells,GRV [13],reduced viral yields
same,effect on TUCH binding to H69 cells,TUCH [14],no effects
same,effect on TUCH viral yield in H69 cells,TUCH [15],no decrease in yield
same,effect on Ro1845 binding to H69 cells,Ro1845 [16],no effects
same,effect on Ro1845 viral yield in H69 cells,Ro1845 [17],no decrease in yield
same,histology of extrahepatic bile ducts (hematoxylin and eosin),RRV [3],mild inflammation with a patent lumen
VSRLA,effect on RRV binding,RRV [1]; [20],maintained the ability to inhibit
GHRP,ability to inhibit RRV binding,RRV [18],no ability to inhibit RRV binding
DGEA [reference compound],effect on RRV binding,RRV [1]; [20],significantly inhibited
same,"RRV binding, percent of control (positive control)","RRV [1]; mouse cholangiocytes, concentration not given, Fig. 1B",61.40%
same,effect on TUCH binding,TUCH [4],significantly inhibited
same,effect on TUCH replication / viral yield,TUCH [5],significantly inhibited
same,effect on Ro1845 binding,Ro1845 [6],significantly inhibited
same,effect on Ro1845 replication / viral yield,Ro1845 [7],significantly inhibited
same,peptide blocking of RRV binding in negative control siRNA cholangiocytes,RRV [19],remained sensitive to DGEA blocking
MRTRVSRLY,effect on RRV binding,RRV [1]; [21],significantly inhibiting
same,effect on RRV replication,RRV [2],significantly inhibiting
